Measurements taken from ChEMBL document CHEMBL1125701 (J Med Chem, 1991).

Experiments:
[1] = molecular target: Delta-type opioid receptor (Mus musculus) (UniProt P32300); test: Antagonistic potency at opioid receptor delta (100 nM) (Ke =IC50 in the presence of antagonist divided by the control IC50 value); assay type: functional
Method in brief: (§1)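 Electrically stimulated mouse vas deferens preparation, δ agonist DADLE. The antagonist was incubated with the tissue for 15 min before agonist testing. DADLE IC50 was measured with and without antagonist on the same preparation. IC50 ratio = IC50 with antagonist / control IC50. Ke = [antagonist]/(IC50 ratio − 1).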

[2] = molecular target: Mu-type opioid receptor (Cavia porcellus) (UniProt P97266)
[3] = molecular target: Kappa-type opioid receptor (Cavia porcellus) (UniProt P41144)
[4] = molecular target: Mu-type opioid receptor (Homo sapiens) (UniProt P35372); details: 100 nM
[5] = molecular target: Kappa-type opioid receptor (Cavia porcellus) (UniProt P41144); test: Selectivity ratio is IC50 value of opioid receptor kappa to that of opioid receptor delta
[6] = molecular target: Mu-type opioid receptor (Cavia porcellus) (UniProt P97266); test: Selectivity ratio is IC50 value of mu-opioid receptor to that of delta-opioid receptor
[7] = molecular target: Kappa-type opioid receptor (Homo sapiens) (UniProt P41145); details: 100 nM
[8] = molecular target: Kappa-type opioid receptor (Cavia porcellus) (UniProt P41144); test: Selectivity ratio is IC50 value of opioid receptor kappa to that of delta-opioid receptor
[9] = molecular target: Kappa-type opioid receptor (Cavia porcellus) (UniProt P41144); test: Selectivity ratio is Ki value of opioid receptor kappa to that of delta-opioid receptor
[10] = molecular target: Mu-type opioid receptor (Cavia porcellus) (UniProt P97266); test: Antagonistic potency at opioid receptor mu (200 nM) (Ke =IC50 in the presence of antagonist divided by the control IC50 value); assay type: functional
Method in brief: (§2)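 Electrically stimulated guinea pig ileal longitudinal muscle, μ agonist morphine. The antagonist was preincubated for 15 min before agonist testing. Agonist IC50 was measured with and without antagonist on the same preparation. IC50 ratio = IC50 with antagonist / control IC50. Ke = [antagonist]/(IC50 ratio − 1).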

[11] = molecular target: Kappa-type opioid receptor (Cavia porcellus) (UniProt P41144); test: Antagonistic potency at opioid receptor kappa (200 nM) (Ke =IC50 in the presence of antagonist divided by the control IC50 value); assay type: functional
Method in brief: as §2, with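 “κ” for “μ”, “ethylketazocine.” for “morphine.”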

[12] = molecular target: Kappa-type opioid receptor (Cavia porcellus, UniProt P41144); test: Compound was evaluated for the binding affinity to opioid receptor kappa using [3H]-EK as radioligand in guinea pig brain membrane; assay type: cell membranes
Method in brief: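 Radioligand displacement in guinea pig brain membranes, modified from an earlier published method. [3H]EK was used with 1 μM DAMGO present to block μ sites.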

Mu-type opioid receptor = Mu-type opioid receptor (Cavia porcellus, UniProt P97266); test: Compound was evaluated for the binding affinity to Opioid receptor mu using [3H]DAMGO as radioligand in guinea pig brain membrane; assay type: cell membranes
[13] = molecular target: Delta-type opioid receptor (Mus musculus) (UniProt P32300); test: Antagonistic potency at opioid receptor delta (200 nM) (Ke =IC50 in the presence of antagonist divided by the control IC50 value); assay type: functional; method in brief: as §1
[14] = molecular target: Mu-type opioid receptor (Cavia porcellus) (UniProt P97266); test: Selectivity ratio is Ki value of mu-opioid receptor to that of delta-opioid receptor
[15] = molecular target: Kappa-type opioid receptor (Homo sapiens) (UniProt P41145); test: Competitive inhibition of Ethylketazocine on Guinea pig ileal longitudinal muscle for the opioid receptor kappa at 200 nM; assay type: functional
Method in brief: as §2, with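 “κ” for “μ”, “ethylketazocine.” for “morphine.”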

[16] = molecular target: Mu-type opioid receptor (Homo sapiens) (UniProt P35372); test: Competitive inhibition of Morphine on Guinea pig ileal longitudinal muscle for the opioid receptor mu at 200 nM; assay type: functional; method in brief: as §2
[17] = molecular target: Delta-type opioid receptor (Mus musculus) (UniProt P32300); test: Antagonistic potency at opioid receptor delta (20 nM) (Ke =IC50 in the presence of antagonist divided by the control IC50 value); assay type: functional; method in brief: as §1
[18] = molecular target: Kappa-type opioid receptor (Cavia porcellus) (UniProt P41144); test: Antagonistic potency at opioid receptor kappa (20 nM) (Ke =IC50 in the presence of antagonist divided by the control IC50 value); assay type: functional
Method in brief: as §2, with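 “κ” for “μ”, “ethylketazocine.” for “morphine.”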

[19] = molecular target: Kappa-type opioid receptor (Homo sapiens) (UniProt P41145); test: Competitive inhibition of Ethylketazocine on Guinea pig ileal longitudinal muscle for the opioid receptor kappa at 20 nM; assay type: functional
Method in brief: as §2, with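 “κ” for “μ”, “ethylketazocine.” for “morphine.”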

Row | SMILES | Ke [1] | Ke [2] | Ke [3] | Ratio [5] | Ratio [6] | Ke [10] | Ke [11] | also measured
1 | Oc1ccc2c3c1O[C@H]1C(c4ccccc4)=CC[C@@]4(O)[C@@H](C2)N(CC2CC2)CC[C@]314 | 13.5 | 0.68 | 1.7 | – | – | – | – | IC50 ratio [4]: 148
2 | Oc1ccc2c3c1O[C@H]1c4nc5ccccc5cc4C[C@@]4(O)[C@@H](C2)N(CC2CC2)CC[C@]314 | 1.9 | 11 | 15.4 | 8 | 6 | – | – | IC50 ratio [7]: 7.5; IC50 ratio [4]: 9.9
3 | Cn1c2c(c3c1[C@@H]1Oc4c(O)ccc5c4[C@@]14CCN(CC1CC1)[C@H](C5)[C@]4(O)C3)CCCC2 | – | 158 | 254 | – | – | – | – | –
4 | Oc1ccc2c3c1O[C@H]1C(c4c[nH]c5ccccc45)=CC[C@@]4(O)[C@@H](C2)N(CC2CC2)CC[C@]314 | – | – | – | – | 0.21 | 1.1 | 0.83 | Ratio [8]: 0.16; Ratio [9]: 6; Ki [12]: 6.2 nM; Ki (Mu-type opioid receptor): 0.63 nM; Ke [13]: 5.1; Ratio [14]: 0.6; IC50 ratio [15]: 243; IC50 ratio [16]: 189
5 | Oc1ccc2c3c1O[C@H]1c4oc5ccccc5c4C[C@@]4(O)[C@@H](C2)N(CC2CC2)CC[C@]314 | – | – | – | – | – | 27 | 48 | Ke [17]: 0.27
6 | Oc1ccc2c3c1O[C@H]1c4nc5ccccc5nc4C[C@@]4(O)[C@@H](C2)N(CC2CC2)CC[C@]314 | – | – | – | 5 | 3 | 5.5 | 10 | Ratio [9]: 227; Ke [17]: 1.9; Ratio [14]: 9; IC50 ratio [15]: 21; IC50 ratio [16]: 37
7 | Oc1ccc2c3c1O[C@H]1C(c4ccc[nH]4)=CC[C@@]4(O)[C@@H](C2)N(CC2CC2)CC[C@]314 | 8.2 | – | – | 0.03 | – | – | – | Ke [18]: 0.23; IC50 ratio [19]: 89
